Laboratory results reported in ChEMBL document CHEMBL1157134, “Liposomal formulation of retinoids designed for enzyme triggered release” (J Med Chem, 2010).
One block for each molecule: values may come before it.

What was measured:
[1] = tested on: COLO 205; experiment: Cytotoxicity against human COLO205 cells after 48 hrs by MTT assay; format: functional, cell-based; settings: COLO 205, 48 h
In short: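 Colo205 cells grown in RPMI 1640 with 10% fetal calf serum and 1% Pen-Strep at 5% CO₂, seeded at 2 × 10⁴ cells/well 24 h before treatment. Dosing used conditioned medium carrying about 100 ng/mL sPLA₂ IIA. Exposure was 24 h, then a wash and 48 h in complete medium before MTT. Reported as mean ± SD, n = 3 or more.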

[2] = tested on: HT-29; experiment: Cytotoxicity against human HT-29 cells after 48 hrs by MTT assay; format: functional, cell-based; settings: HT-29, 48 h
In short: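 HT-29 cells grown in McCoy's 5A with 10% fetal calf serum and 1% Pen-Strep, seeded at 1 × 10⁴ cells/well 24 h before dosing. Tested with or without snake (Agkistrodon piscivorus piscivorus) venom sPLA₂ at 5 nM final. Exposure was 24 h, then a wash and 48 h in complete medium before MTT viability. Mean ± SD, n = 3 or more.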

[3] = tested on: HT-29; experiment: Cytotoxicity against human HT-29 cells after 48 hrs by MTT assay in presence of Agkistrodon piscivorus piscivorus venom sPLA2; format: functional, cell-based; settings: HT-29, 48 h
In short: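 HT-29 cells (McCoy's 5A, 10% fetal calf serum) plated at 1 × 10⁴ cells/well 24 h before dosing. Liposomal prodrugs diluted in PBS, lipid concentration set by phosphorus analysis; snake venom sPLA₂ added to a final 5 nM. Cells exposed for 24 h, washed, then kept in complete medium another 48 h. Viability read by MTT, mean ± SD, n ≥ 3.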

[4] = Cytotoxicity against human MT3 cells after 48 hrs by MTT assay; format: functional, cell-based; settings: MT-3, 48 h
In short: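 MT-3 breast cancer cells grown in RPMI 1640 with 10% fetal calf serum and 1% Pen-Strep at 5% CO₂, plated at 1 × 10⁴ cells/well 24 h ahead. Retinoids were given in DMSO/water, final DMSO ≤0.5%. Exposure was 24 h, then a wash and 48 h in complete medium before MTT. Mean ± SD, n = 3.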

[5] = Inhibition of sPLA2 from Naja mossambica mossambica by fluorescence technique
[6] = Stability assessed as compound degradation after 48 hrs by MALDI-TOF MS analysis in presence of Naja mossambica mossambica venom sPLA2; format: ADME
In short: (§1)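 Incubated with purified snake venom sPLA₂ at 37 °C, stirred and shielded from light, for 48 h. Extracts mixed with DHB matrix (DPPG included) and analysed by MALDI-TOF MS for remaining prodrug.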

[7] = Stability assessed as compound degradation after 48 hrs by MALDI-TOF MS analysis in presence of Agkistrodon piscivorus piscivorus venom sPLA2; format: ADME; in short: as §1

SMILES: CCCCCCCCCCCCCCCCCCOC[C@H](COP(=O)(O)OC[C@H](O)CO)OC(=O)CCCCCCCCCCCCCCCCC
- IC50 [1]: 33 µM
- IC50 [2]: > 200 µM
- IC50 [3]: 9 µM

SMILES: CCCCCCCCCCCCCCCCCC(=O)OC[C@H](COP(=O)(O)OC[C@H](O)CO)OC(=O)CCCCCCCCCCCCCCCCC
- IC50 [1]: 54 µM
- IC50 [2]: > 200 µM
- IC50 [3]: 25 µM

SMILES: CCCCCCCCc1ccc(-c2ccc(C(=O)OCCCCCC(=O)O)cc2)cc1
- IC50 [1]: 127 µM
- IC50 [2]: > 200 µM
- IC50 [4]: 14 µM

SMILES: CCCCCCCCCCCCCCCCCC(=O)OC[C@@H](O)COP(=O)(O)OCC(O)CO (some centres not stated)
- IC50 [1]: 22 µM
- IC50 [2]: 7 µM

- IC50 [5]: 8 µM
- Ki [5]: 6 µM
SMILES: CC1=C(/C=C/C(C)=C/C=C/C(C)=C/C(=O)OCCCCCC(=O)O)C(C)(C)CCC1
- IC50 [1]: 17 µM
- IC50 [2]: 3.6 µM
- IC50 [4]: 17 µM

SMILES: CCCCCCCCCCCCCCCCCCOC[C@@H](O)COP(=O)(O)OC[C@@H](O)CO
- IC50 [1]: 25 µM
- IC50 [2]: 11 µM

SMILES: CCCCCCCCCCCCCCCCCC(=O)OC[C@H](COP(=O)([O-])OC[C@@H](O)CO)OC(=O)CCCCCOC(=O)c1ccc(-c2ccc(CCCCCCCC)cc2)cc1.[Na+]
- IC50 [1]: 19 µM
- IC50 [2]: > 200 µM
- Stability [6]: Unstable
- Stability [7]: Unstable
- IC50 [3]: 8 µM

SMILES: CCCCCCCCCCCCCCCCCCOC[C@H](COP(=O)([O-])OC[C@@H](O)CO)OC(=O)CCCCCOC(=O)c1ccc(-c2ccc(CCCCCCCC)cc2)cc1.[Na+]
- IC50 [1]: 7 µM
- IC50 [2]: > 200 µM
- Stability [6]: Unstable
- Stability [7]: Unstable
- IC50 [3]: 3 µM

SMILES: CCCCCCCCCCCCCCCCCC(=O)OC[C@H](COP(=O)([O-])OC[C@@H](O)CO)OC(=O)CCCCCOC(=O)/C=C(C)/C=C/C=C(C)/C=C/C1=C(C)CCCC1(C)C.[Na+]
- IC50 [1]: 12 µM
- IC50 [2]: > 200 µM
- Stability [6]: Unstable
- Stability [7]: Unstable
- IC50 [3]: 6 µM

SMILES: CCCCCCCCCCCCCCCCCCOC[C@H](COP(=O)([O-])OC[C@@H](O)CO)OC(=O)CCCCCOC(=O)/C=C(C)/C=C/C=C(C)/C=C/C1=C(C)CCCC1(C)C.[Na+]
- IC50 [1]: 16 µM
- IC50 [2]: > 200 µM
- Stability [7]: Unstable
- IC50 [3]: 7 µM

SMILES: CCCCCCCCc1ccc(-c2ccc(C(=O)O)cc2)cc1
- IC50 [1]: > 200 µM
- IC50 [2]: > 200 µM
- IC50 [4]: 51 µM

SMILES: CCCCCCCCCCCCCCCCCC(=O)O [STEARIC ACID]
- IC50 [1]: > 200 µM
- IC50 [2]: > 200 µM

- IC50 [5]: 15 µM
- Ki [5]: 11 µM
SMILES: CC1=C(/C=C/C(C)=C/C=C/C(C)=C/C(=O)O)C(C)(C)CCC1 [TRETINOIN]
- IC50 [1]: 37 µM
- IC50 [2]: 4.3 µM
- IC50 [4]: 30 µM
